The values that follow come from ChEMBL document CHEMBL4814077, “Discovery of Surfactins as Inhibitors of MicroRNA Processing Using Cat-ELCCA” (ACS Med Chem Lett, 2021).

Calls of active or inactive are those of the source. The rule behind the calls is not given here. *1 amine or outer side, *2 acyl side, *3 side chain or, on linkers, in order; H or OH if unused. Where a SMILES comes first, the peptide text is derived from it. Bridges are numbered along the chain shown (N, C = ends). The star is where a group is joined. ξ: configuration not given here. Pentadecanoyl(3ξ-OH,15-Gua) = N=C(N)NCCCCCCCCCCCCC(O)CC(=O)*; X1 = CCC(C)CCCCCCCCC(CC(=O)[*:1])O[*:2]; X7 = CC(C)CCCCCCCCCC(CC(=O)[*:1])O[*:2]; X3 = CC(C)CCCCCCCCC(CC(=O)[*:1])O[*:2]; X5 = CCC(C)CCCCCCC(CC(=O)[*:1])O[*:2]; X2 = CCCCCCCCCCCC(CC(=O)[*:1])O[*:2]; X4 = CCCCCCCCCCC(CC(=O)[*:1])O[*:2]; X6 = CCCCCCCCCC(CC(=O)[*:1])O[*:2]

The test system of series [1] is Pre-let-7d miRNA. The experiment in a line: Inhibition of Dicer-mediated pre-let-7d miRNA (unknown origin) processing using […] as substrate incubated for 15 mins by cat-ELCCA assay. The class given is nucleic-acid assay. In short, it runs like this:
(§1)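 Cat-ELCCA format with immobilized pre-miRNA (pre-miR-21, or pre-let-7d as a related control substrate) processed by excess Dicer. Integrity of the terminal loop is read by trans-cyclooctene/methyltetrazine click ligation of modified HRP, giving chemiluminescent signal amplification. Assay buffer contains detergent. Dose–response curves give IC50 values reported as 95% confidence intervals.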

The subject of series [2] is microRNA 21. Nature of the series: Inhibition of Dicer-mediated pre-miRNA-21 (unknown origin) processing using […] as substrate incubated for 15 mins by cat-ELCCA assay. Format: nucleic-acid assay. In short, it runs like this:
as §1

The test system of series [3] is microRNA 21. Nature of the series: Inhibition of pre-miRNA-21 (unknown origin) assessed as reduction in miRNA/Dicer interaction at 10 to 120 uM incubated for 40 mins by EMSA assay. Format: nucleic-acid assay. As to conditions: dose 10-120 µM. For orientation: In EMSA bound probe runs differently from free probe, usually more slowly.
Series [4] concerns microRNA 21. The experiment in a line: Inhibition of pre-miRNA-21 maturation in human HeLa cells transfected with firefly luciferase reporter gene assessed as reduction in luciferase gene expression at 100 uM incubated for 48 hrs by pmiRGlo-dual luciferase reporter assay. Format: cell-based. In short, it runs like this: (§2)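 HeLa cells transiently transfected with pmiRGLO dual-luciferase reporters carrying miRNA target sites (miR-21 or let-7d) in the firefly luciferase 3′ UTR. Cells treated at 100 μM; luminescence read after 48 h. miR-21 mismatch reporter and empty-vector controls were included. Significance given as p values.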
(In a reporter assay the amount or activity of a reporter protein is the signal.)

Series [5] deals with microRNA 21. The experiment in a line: Binding affinity to pre-miRNA-21 (unknown origin) by SPR assay. Format: nucleic-acid assay. For orientation: Surface plasmon resonance follows binding to a sensor surface in real time, without labels.
Series [6] concerns HeLa. Nature of the series: Cytotoxicity against human HeLa cells assessed as reduction in cell viability at 100 uM incubated for 48 hrs by CellTiter Glo assay. Format: cell-based.
Series [7] addresses Pre-let-7d miRNA. The experiment in a line: Binding affinity to pre-let-7d miRNA (unknown origin) by SPR assay. Format: nucleic-acid assay.
The subject of series [8] is Pre-let-7d miRNA. The experiment in a line: Inhibition of pre-let-7d miRNA maturation in human HeLa cells transfected with firefly luciferase reporter gene assessed as reduction in luciferase gene expression at 100 uM incubated for 48 hrs by pmiRGlo-dual luciferase reporter assay. Format: cell-based. In short, it runs like this: as §2

In the case of `CC(C)CCCCCCCCCC1CC(=O)N[C@@H](CCC(=O)O)C(=O)N[C@@H](CC(C)C)C(=O)N[C@@H](CC(C)C)C(=O)N[C@@H](C(C)C)C(=O)N[C@@H](CC(=O)O)C(=O)N[C@@H](CC(C)C)C(=O)N[C@@H](CC(C)C)C(=O)O1` (stereo partly drawn) (ELLVDLL; linker N-C via X7), the inhibition entry in series [1] and in series [2] was “inactive” throughout.

As to `CCCCCCCCCC1CC(=O)N[C@@H](CCC(=O)O)C(=O)N[C@@H](CC(C)C)C(=O)N[C@@H](CC(C)C)C(=O)N[C@@H](C(C)C)C(=O)N[C@@H](CC(=O)O)C(=O)N[C@@H](CC(C)C)C(=O)N[C@@H](CC(C)C)C(=O)O1` (stereo partly drawn) (ELLVDLL; linker N-C via X6), the IC50 in series [1] and in series [2] was greater than 200 µM in each case.

Turning to `CC(C)[C@@H]1NC(=O)[C@@H](C(C)C)NC(=O)[C@@H](NC(=O)CC(O)CCCCCCCCCCCCNC(=N)N)[C@@H](C)OC(=O)[C@@H](C)NC(=O)[C@@H](CC(N)=O)NC(=O)[C@@H]([C@H](C)O)NC1=O` (stereo partly drawn), the inhibition result in series [1] and in series [2] was “inactive” in each case.

As to `CCC(C)CCCCCCCCC1CC(=O)N[C@@H](CCC(=O)O)C(=O)N[C@@H](CC(C)C)C(=O)N[C@@H](CC(C)C)C(=O)N[C@@H](C(C)C)C(=O)N[C@@H](CC(=O)O)C(=O)N[C@@H](CC(C)C)C(=O)N[C@@H](CC(C)C)C(=O)O1` (stereo partly drawn) (ELLVDLL; linker N-C via X1), the inhibition entry in series [3] and in series [8] was “inactive” throughout. The inhibition entry in series [4] was “Active”. Also, the Kd (usually the concentration at which binding is half-saturated) in series [5] turned out to be 0.78 µM; in series [7], 1.2 µM. Moreover, the IC50 (usually the concentration that gives 50% inhibition) amounted to 54 µM in series [1] and 38 µM in series [2]. In addition, the inhibition result in series [1] and in series [2] was “Dose-Dependent Effect” throughout. Moreover, the Activity entry in series [6] is “Toxic”.

For `CCCCCCCCCCCC1CC(=O)N[C@@H](CCC(=O)O)C(=O)N[C@@H](CC(C)C)C(=O)N[C@@H](CC(C)C)C(=O)N[C@@H](C(C)C)C(=O)N[C@@H](CC(=O)O)C(=O)N[C@@H](CC(C)C)C(=O)N[C@@H](CC(C)C)C(=O)O1` (stereo partly drawn) (ELLVDLL; linker N-C via X2), the dissociation constant Kd in series [5] stood at 0.73 µM; in series [7] it was 1.4 µM. Moreover, the IC50 in series [1] is 54 µM; in series [2], 48 µM. The inhibition entry in series [1] and in series [2] was “Dose-Dependent Effect” throughout.

In the case of `CC1NC(=O)C(CCC(N)=O)NC(=O)C(C(C)O)NC(=O)C(C(C)C)NC(=O)C(C(C)C)NC(=O)C(NC(=O)CC(O)CCCCCCCCCCCCNC(=N)N)C(C)OC1=O` (stereo not drawn) ({Pentadecanoyl(3ξ-OH,15-Gua)}-TVVTQA; ester 1-C; configuration not given here), the inhibition result in series [1] and in series [2] was “inactive” throughout.

As to `CCC(C)CCCCCCC1CC(=O)N[C@@H](CCC(=O)O)C(=O)N[C@@H](CC(C)C)C(=O)N[C@@H](CC(C)C)C(=O)N[C@@H](C(C)C)C(=O)N[C@@H](CC(=O)O)C(=O)N[C@@H](CC(C)C)C(=O)N[C@@H](CC(C)C)C(=O)O1` (stereo partly drawn) (ELLVDLL; linker N-C via X5), the IC50 in series [1] and in series [2] was greater than 200 µM in each case.

Turning to `CC(C)CCCCCCCCC1CC(=O)N[C@@H](CCC(=O)O)C(=O)N[C@@H](CC(C)C)C(=O)N[C@@H](CC(C)C)C(=O)N[C@@H](C(C)C)C(=O)N[C@@H](CC(=O)O)C(=O)N[C@@H](CC(C)C)C(=O)N[C@@H](CC(C)C)C(=O)O1` (stereo partly drawn) (ELLVDLL; linker N-C via X3), the Kd came to 0.43 µM in series [5] and 2.5 µM in series [7]. The half-inhibitory concentration (IC50) came out at 70 µM in series [1] and 52 µM in series [2]. Further, the inhibition result in series [1] and in series [2] was “Dose-Dependent Effect” in each case.

For the compound `CCCCCCCCCCC1CC(=O)N[C@@H](CCC(=O)O)C(=O)N[C@@H](CC(C)C)C(=O)N[C@@H](CC(C)C)C(=O)N[C@@H](C(C)C)C(=O)N[C@@H](CC(=O)O)C(=O)N[C@@H](CC(C)C)C(=O)N[C@@H](CC(C)C)C(=O)O1` (stereo partly drawn) (ELLVDLL; linker N-C via X4), the figures for the Kd in series [5] and in series [7] were 0.38 µM and 0.3 µM, respectively. The results for the half-inhibitory concentration (IC50) in series [1] and in series [2] were 97 µM and 71 µM, respectively. In addition, the inhibition result in series [1] and in series [2] was “Dose-Dependent Effect” throughout.
